Source: ChEMBL document CHEMBL1138578, “Synthesis and antibacterial activity of nitroaryl thiadiazole-gatifloxacin hybrids” (Eur J Med Chem, 2009)
Converted amounts (≈) assume the structure as drawn.

How the values were obtained:
Staphylococcus aureus = assay: Antibacterial activity against Staphylococcus aureus ATCC 25923 after 18 hrs by conventional agar dilution method; assay type: functional; conditions: ATCC 25923, 18 h
In short: (§1)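 Twofold dilutions in DMSO (1 mL) mixed into molten Mueller–Hinton agar (19 mL) at 50 °C. Inocula adjusted at 600 nm to about 0.5 McFarland (1.5 × 10⁸ CFU/mL), then diluted in 0.85% saline to 10⁷ CFU/mL. Plates spot-inoculated at 10⁴ CFU/spot and incubated 35–37 °C for 18 h. MIC is the lowest concentration giving no visible growth. DMSO-only control plates included.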

[1] = tested on: Staphylococcus epidermidis; assay: Antibacterial activity against Staphylococcus epidermidis ATCC 4940 after 18 hrs by conventional agar dilution method; assay type: functional; conditions: ATCC 4940, 18 h; in short: as §1
Pseudomonas aeruginosa = assay: Antibacterial activity against Pseudomonas aeruginosa ATCC 27853 after 18 hrs by conventional agar dilution method; assay type: functional; conditions: ATCC 27853, 18 h; in short: as §1
Serratia marcescens = assay: Antibacterial activity against Serratia marcescens PTCC 1111 after 18 hrs by conventional agar dilution method; assay type: functional; conditions: PTCC 1111, 18 h; in short: as §1
Enterococcus faecalis = assay: Antibacterial activity against Enterococcus faecalis NCTC 6013 after 18 hrs by conventional agar dilution method; assay type: functional; conditions: NCTC 6013, 18 h; in short: as §1
Escherichia coli = assay: Antibacterial activity against Escherichia coli ATCC 25922 after 18 hrs by conventional agar dilution method; assay type: functional; conditions: ATCC 25922, 18 h; in short: as §1
Bacillus subtilis = assay: Antibacterial activity against Bacillus subtilis ATCC 6051 after 18 hrs by conventional agar dilution method; assay type: functional; conditions: ATCC 6051, 18 h; in short: as §1
[2] = tested on: Salmonella enterica subsp. enterica serovar Typhi str. CT18; assay: Antibacterial activity against Salmonella typhi ATCC 19430 after 18 hrs by conventional agar dilution method; assay type: functional; conditions: ATCC 19430, 18 h
In short: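 Twofold dilutions in DMSO mixed into molten Mueller–Hinton agar at 50 °C. Inoculum adjusted at 600 nm to about 0.5 McFarland (1.5 ×10⁸ CFU/mL), then diluted in 0.85% saline to 10⁷ CFU/mL. Plates spot-inoculated at 10⁴ CFU/spot and incubated at 35–37 °C for 18 h. MIC taken as the lowest concentration with no visible growth. DMSO solvent control run at matching dilutions.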

Shigella flexneri = assay: Antibacterial activity against Shigella flexneri NCTC 8516 after 18 hrs by conventional agar dilution method; assay type: functional; conditions: NCTC 8516, 18 h; in short: as §1
Streptococcus pneumoniae = assay: Antibacterial activity against Streptococcus pneumoniae ATCC 1240 after 18 hrs by conventional agar dilution method; assay type: functional; conditions: ATCC 1240, 18 h; in short: as §1
Micrococcus luteus = assay: Antibacterial activity against Micrococcus luteus ATCC 1110 after 18 hrs by conventional agar dilution method; assay type: functional; conditions: ATCC 1110, 18 h; in short: as §1
[3] = Cytotoxicity against mouse NIH/3T3 cells after 72 hrs by MTT assay; assay type: cell-based; conditions: NIH3T3, 72 h
In short: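 Exponential-phase NIH/3T3 fibroblasts trypsinized and diluted in complete medium to 5 × 10⁴ cells/mL, then plated in 96-well plates. Serial compound dilutions added, each in triplicate, with cell-only wells as the viability control. Incubation 72 h, then MTT (5 mg/mL solution) added for 1 h and the medium replaced for colorimetric read-out.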

Klebsiella pneumoniae = assay: Antibacterial activity against Klebsiella pneumoniae ATCC 10031 after 18 hrs by conventional agar dilution method; assay type: functional; conditions: ATCC 10031, 18 h; in short: as §1

Row | SMILES | MIC (Staphylococcus aureus) | MIC [1] | MIC (Pseudomonas aeruginosa) | MIC (Serratia marcescens) | MIC (Enterococcus faecalis) | MIC (Escherichia coli) | MIC (Bacillus subtilis) | MIC [2] | MIC (Shigella flexneri) | MIC (Streptococcus pneumoniae) | MIC (Micrococcus luteus) | IC50 [3] | MIC (Klebsiella pneumoniae)
1 | COc1c(N2CCNC(C)C2)c(F)cc2c(=O)c(C(=O)O)cn(C3CC3)c12 (stereo unspecified) [GATIFLOXACIN] | 0.25 µg/mL (≈ 0.666 µM) | 0.0625 µg/mL (≈ 0.166 µM) | 2 µg/mL (≈ 5.33 µM) | 0.5 µg/mL (≈ 1.33 µM) | 0.5 µg/mL (≈ 1.33 µM) | 1 µg/mL (≈ 2.66 µM) | 0.5 µg/mL (≈ 1.33 µM) | 0.0625 µg/mL (≈ 0.166 µM) | 0.0625 µg/mL (≈ 0.166 µM) | 0.25 µg/mL (≈ 0.666 µM) | 1 µg/mL (≈ 2.66 µM) | 596 µM | 0.5 µg/mL (≈ 1.33 µM)
2 | COc1c(N2CCN(c3nnc(-c4ccc([N+](=O)[O-])o4)s3)C(C)C2)c(F)cc2c(=O)c(C(=O)O)cn(C3CC3)c12 (stereo unspecified) | 0.125 µg/mL (≈ 0.219 µM) | 0.0078 µg/mL (≈ 0.0137 µM) | > 64 µg/mL | 8 µg/mL (≈ 14 µM) | 0.125 µg/mL (≈ 0.219 µM) | 1 µg/mL (≈ 1.75 µM) | 0.0039 µg/mL (≈ 0.00684 µM) | 1 µg/mL (≈ 1.75 µM) | 0.5 µg/mL (≈ 0.876 µM) | 0.25 µg/mL (≈ 0.438 µM) | 0.125 µg/mL (≈ 0.219 µM) | 238 µM | 1 µg/mL (≈ 1.75 µM)
3 | COc1c(N2CCN(c3nnc(-c4ccccc4[N+](=O)[O-])s3)C(C)C2)c(F)cc2c(=O)c(C(=O)O)cn(C3CC3)c12 (stereo unspecified) | 32 µg/mL (≈ 55.1 µM) | 0.0625 µg/mL (≈ 0.108 µM) | > 64 µg/mL | 16 µg/mL (≈ 27.6 µM) | 2 µg/mL (≈ 3.44 µM) | 16 µg/mL (≈ 27.6 µM) | 0.0625 µg/mL (≈ 0.108 µM) | 16 µg/mL (≈ 27.6 µM) | 16 µg/mL (≈ 27.6 µM) | 0.25 µg/mL (≈ 0.431 µM) | 0.5 µg/mL (≈ 0.861 µM) | 168 µM | 64 µg/mL (≈ 110 µM)
4 | COc1c(N2CCN(c3nnc(-c4cccc([N+](=O)[O-])c4)s3)C(C)C2)c(F)cc2c(=O)c(C(=O)O)cn(C3CC3)c12 (stereo unspecified) | > 64 µg/mL | 0.0313 µg/mL (≈ 0.0539 µM) | > 64 µg/mL | > 64 µg/mL | > 64 µg/mL | > 64 µg/mL | 32 µg/mL (≈ 55.1 µM) | > 64 µg/mL | > 64 µg/mL | 1 µg/mL (≈ 1.72 µM) | 1 µg/mL (≈ 1.72 µM) | 161 µM | > 64 µg/mL
5 | COc1c(N2CCN(c3nnc(-c4ncc([N+](=O)[O-])n4C)s3)C(C)C2)c(F)cc2c(=O)c(C(=O)O)cn(C3CC3)c12 (stereo unspecified) | 0.0313 µg/mL (≈ 0.0535 µM) | 0.5 µg/mL (≈ 0.855 µM) | > 64 µg/mL | 64 µg/mL (≈ 109 µM) | 4 µg/mL (≈ 6.84 µM) | 16 µg/mL (≈ 27.4 µM) | 0.5 µg/mL (≈ 0.855 µM) | 0.25 µg/mL (≈ 0.428 µM) | 1 µg/mL (≈ 1.71 µM) | 1 µg/mL (≈ 1.71 µM) | 2 µg/mL (≈ 3.42 µM) | 246 µM | 0.5 µg/mL (≈ 0.855 µM)
6 | COc1c(N2CCN(c3nnc(-c4ccc([N+](=O)[O-])cc4)s3)C(C)C2)c(F)cc2c(=O)c(C(=O)O)cn(C3CC3)c12 (stereo unspecified) | 32 µg/mL (≈ 55.1 µM) | 0.0625 µg/mL (≈ 0.108 µM) | > 64 µg/mL | 16 µg/mL (≈ 27.6 µM) | 1 µg/mL (≈ 1.72 µM) | 16 µg/mL (≈ 27.6 µM) | 0.0313 µg/mL (≈ 0.0539 µM) | 8 µg/mL (≈ 13.8 µM) | 8 µg/mL (≈ 13.8 µM) | 0.0625 µg/mL (≈ 0.108 µM) | 0.25 µg/mL (≈ 0.431 µM) | 223 µM | 64 µg/mL (≈ 110 µM)
7 | COc1c(N2CCN(c3nnc(-c4ccc([N+](=O)[O-])s4)s3)C(C)C2)c(F)cc2c(=O)c(C(=O)O)cn(C3CC3)c12 (stereo unspecified) | 0.5 µg/mL (≈ 0.852 µM) | 0.125 µg/mL (≈ 0.213 µM) | > 64 µg/mL | 8 µg/mL (≈ 13.6 µM) | 2 µg/mL (≈ 3.41 µM) | 32 µg/mL (≈ 54.5 µM) | 0.5 µg/mL (≈ 0.852 µM) | 1 µg/mL (≈ 1.7 µM) | 1 µg/mL (≈ 1.7 µM) | 0.25 µg/mL (≈ 0.426 µM) | 4 µg/mL (≈ 6.82 µM) | 243 µM | 16 µg/mL (≈ 27.3 µM)
